The structures appear in SMILES notation.

The source of these data is ChEMBL document CHEMBL1811853, “Design and evaluation of 3-aminopyrazolopyridinone kinase inhibitors inspired by the natural product indirubin” (Bioorg Med Chem, 2011).

The target in assay [1] is Tyrosine-protein kinase ABL1 (Homo sapiens, UniProt P00519). The assay can be described thus: Inhibition of ABL at 30 uM by microfluidic mobility shift assay. The method in brief: (§1)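 Single-concentration screen, singlicate, 30 uM final (diluted from 1 mM DMSO solutions), fluorescently tagged peptide substrate appropriate to each kinase, ATP at apparent Km for each protein. Phosphorylated and unphosphorylated peptides separated electrophoretically; conversion is the phosphorylated peak area over the sum of both peaks. No-inhibitor and no-ATP controls; H89 reference on each plate.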

For assay [2], the target named is Mitogen-activated protein kinase 1 (Homo sapiens) (UniProt P28482). The assay can be described thus: Inhibition of ERK2 at 30 uM by microfluidic mobility shift assay. The procedure, abridged: as §1
Assay [3] concerns the target Glycogen synthase kinase-3 beta (Homo sapiens) (UniProt P49841). The assay can be described thus: Inhibition of GSK3B at 30 uM by microfluidic mobility shift assay. The method in brief:
as §1

In assay [4] the target is Insulin receptor (Homo sapiens) (UniProt P06213). Kind of assay: Inhibition of INSR at 30 uM by microfluidic mobility shift assay. The method in brief: as §1
Assay [5] has as its target RAC-beta serine/threonine-protein kinase (Homo sapiens) (UniProt P31751). Kind of assay: Inhibition of AKT2 at 30 uM by microfluidic mobility shift assay. The procedure, abridged: as §1
Assay [6] is described as follows: Inhibition of PKA at 30 uM by microfluidic mobility shift assay. The procedure, abridged:
as §1

The target of assay [7] is Serine/threonine-protein kinase Chk2 (Homo sapiens, UniProt O96017). The assay can be described thus: Inhibition of CHK2 at 30 uM by microfluidic mobility shift assay. The method in brief: as §1
Assay [8] has as its target Ribosomal protein S6 kinase alpha-1 (Homo sapiens) (UniProt Q15418). Kind of assay: Inhibition of RSK1 at 30 uM by microfluidic mobility shift assay. The method in brief: as §1
Assay [9] has as its target Tyrosine-protein kinase Lck (Homo sapiens, UniProt P06239). The assay can be described thus: Inhibition of LCK at 30 uM by microfluidic mobility shift assay. The procedure, abridged:
as §1

Assay [10] deals with T1, MAP kinase-activated protein kinase 5 (Homo sapiens) (UniProt Q8IW41).
T1 sequence (whole entry): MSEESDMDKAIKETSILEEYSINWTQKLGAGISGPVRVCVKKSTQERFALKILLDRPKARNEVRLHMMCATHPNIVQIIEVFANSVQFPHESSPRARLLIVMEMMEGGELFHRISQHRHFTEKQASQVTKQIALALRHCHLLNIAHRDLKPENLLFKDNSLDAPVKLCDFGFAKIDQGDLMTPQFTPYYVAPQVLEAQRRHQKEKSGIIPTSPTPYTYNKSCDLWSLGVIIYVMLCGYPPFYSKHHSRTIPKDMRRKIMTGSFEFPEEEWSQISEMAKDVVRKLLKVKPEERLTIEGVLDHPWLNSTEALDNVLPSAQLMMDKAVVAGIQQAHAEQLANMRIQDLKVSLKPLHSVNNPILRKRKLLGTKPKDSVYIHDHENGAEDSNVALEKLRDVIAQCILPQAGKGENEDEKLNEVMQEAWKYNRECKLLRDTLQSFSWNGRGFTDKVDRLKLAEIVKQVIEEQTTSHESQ
The assay can be described thus: Inhibition of PRAK1 at 30 uM by microfluidic mobility shift assay. The procedure, abridged:
as §1

The target of assay [11] is Mitogen-activated protein kinase 14 (Homo sapiens, UniProt Q16539). The assay can be described thus: Inhibition of p38alpha at 30 uM by microfluidic mobility shift assay. The method in brief:
as §1

Assay [12] has as its target MAP kinase-activated protein kinase 2 (Homo sapiens, UniProt P49137). Kind of assay: Inhibition of MAPKAPK2 at 30 uM by microfluidic mobility shift assay. The method in brief: as §1
Assay [13] addresses T2, Serine/threonine-protein kinase Chk1 (Homo sapiens) (UniProt O14757).
T2 sequence (whole entry): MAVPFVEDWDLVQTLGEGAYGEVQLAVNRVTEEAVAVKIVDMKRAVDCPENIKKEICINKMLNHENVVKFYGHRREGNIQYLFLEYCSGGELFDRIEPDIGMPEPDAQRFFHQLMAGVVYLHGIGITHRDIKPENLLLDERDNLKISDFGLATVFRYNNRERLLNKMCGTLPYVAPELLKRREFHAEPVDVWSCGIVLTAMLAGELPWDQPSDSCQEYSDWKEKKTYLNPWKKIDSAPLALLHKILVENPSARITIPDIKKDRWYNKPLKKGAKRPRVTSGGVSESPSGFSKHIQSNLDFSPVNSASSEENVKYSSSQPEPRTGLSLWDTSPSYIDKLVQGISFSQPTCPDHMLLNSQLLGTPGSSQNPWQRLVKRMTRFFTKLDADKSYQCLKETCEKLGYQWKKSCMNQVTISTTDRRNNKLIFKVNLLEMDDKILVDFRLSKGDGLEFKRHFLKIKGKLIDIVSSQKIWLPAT
The assay can be described thus: Inhibition of CHK1 at 30 uM by microfluidic mobility shift assay. The procedure, abridged:
as §1

The target in assay [14] is Tyrosine-protein kinase Fyn (Homo sapiens, UniProt P06241). The assay can be described thus: Inhibition of FYN at 30 uM by microfluidic mobility shift assay. The procedure, abridged:
as §1

Assay [15] addresses Ribosomal protein S6 kinase alpha-5 (Homo sapiens) (UniProt O75582). The assay can be described thus: Inhibition of MSK1 at 30 uM by microfluidic mobility shift assay. The procedure, abridged: as §1
Assay [16] addresses Mitogen-activated protein kinase 3 (Homo sapiens) (UniProt P27361). Kind of assay: Inhibition of ERK1 at 30 uM by microfluidic mobility shift assay. The method in brief: as §1
Assay [17] deals with T3, Aurora kinase A (Homo sapiens) (UniProt O14965).
T3 sequence (whole entry): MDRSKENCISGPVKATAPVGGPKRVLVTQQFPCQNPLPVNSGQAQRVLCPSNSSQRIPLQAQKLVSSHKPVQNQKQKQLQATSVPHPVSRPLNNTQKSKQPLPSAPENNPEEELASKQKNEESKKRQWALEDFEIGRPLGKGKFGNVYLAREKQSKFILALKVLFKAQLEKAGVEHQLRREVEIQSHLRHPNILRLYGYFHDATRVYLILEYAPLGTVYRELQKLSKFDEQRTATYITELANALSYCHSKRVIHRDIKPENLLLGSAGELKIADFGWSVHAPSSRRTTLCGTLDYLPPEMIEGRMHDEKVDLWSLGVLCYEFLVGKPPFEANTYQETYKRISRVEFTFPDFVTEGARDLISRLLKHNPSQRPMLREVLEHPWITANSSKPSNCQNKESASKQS
Kind of assay: Inhibition of AurA at 30 uM by microfluidic mobility shift assay. The procedure, abridged:
as §1

The target in assay [18] is Tyrosine-protein kinase Lyn (Homo sapiens, UniProt P07948). Kind of assay: Inhibition of LYN at 30 uM by microfluidic mobility shift assay. The procedure, abridged: as §1
The target in assay [19] is Proto-oncogene tyrosine-protein kinase Src (Homo sapiens, UniProt P12931). The assay can be described thus: Inhibition of SRC at 30 uM by microfluidic mobility shift assay. The procedure, abridged:
as §1

Assay [20] has as its target RAC-alpha serine/threonine-protein kinase (Homo sapiens) (UniProt P31749). Kind of assay: Inhibition of AKT1 at 30 uM by microfluidic mobility shift assay. The method in brief:
as §1

For assay [21], the target named is T4, Serine/threonine-protein kinase D2 (Homo sapiens) (UniProt Q9BZL6).
T4 sequence (whole entry): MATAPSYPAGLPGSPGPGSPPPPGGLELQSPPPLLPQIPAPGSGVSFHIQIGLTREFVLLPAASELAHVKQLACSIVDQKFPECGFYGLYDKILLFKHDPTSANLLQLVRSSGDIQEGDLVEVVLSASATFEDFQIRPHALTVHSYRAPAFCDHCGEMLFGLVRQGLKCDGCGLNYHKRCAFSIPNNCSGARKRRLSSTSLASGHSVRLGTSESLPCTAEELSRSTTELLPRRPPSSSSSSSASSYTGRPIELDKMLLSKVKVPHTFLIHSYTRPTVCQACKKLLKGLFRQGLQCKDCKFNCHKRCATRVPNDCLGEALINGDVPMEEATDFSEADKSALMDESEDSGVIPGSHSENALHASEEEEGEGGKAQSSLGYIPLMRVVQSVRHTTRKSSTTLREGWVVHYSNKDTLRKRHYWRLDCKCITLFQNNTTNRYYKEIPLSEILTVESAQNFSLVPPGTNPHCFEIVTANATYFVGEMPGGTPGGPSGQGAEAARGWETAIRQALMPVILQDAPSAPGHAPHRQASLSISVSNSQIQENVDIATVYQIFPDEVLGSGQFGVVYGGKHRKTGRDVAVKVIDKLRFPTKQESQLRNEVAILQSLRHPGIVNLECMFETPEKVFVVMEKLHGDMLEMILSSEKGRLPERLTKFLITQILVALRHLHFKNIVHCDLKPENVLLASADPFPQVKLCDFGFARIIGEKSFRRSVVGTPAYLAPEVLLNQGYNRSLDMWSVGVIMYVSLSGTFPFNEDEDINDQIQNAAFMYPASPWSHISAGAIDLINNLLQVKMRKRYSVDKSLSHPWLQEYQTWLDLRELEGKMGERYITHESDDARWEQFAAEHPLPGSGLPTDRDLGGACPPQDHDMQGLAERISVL
Kind of assay: Inhibition of PKD2 at 30 uM by microfluidic mobility shift assay. The method in brief:
as §1

Sequence of MAP kinase-activated protein kinase 2 (P49137 whole entry, looked up): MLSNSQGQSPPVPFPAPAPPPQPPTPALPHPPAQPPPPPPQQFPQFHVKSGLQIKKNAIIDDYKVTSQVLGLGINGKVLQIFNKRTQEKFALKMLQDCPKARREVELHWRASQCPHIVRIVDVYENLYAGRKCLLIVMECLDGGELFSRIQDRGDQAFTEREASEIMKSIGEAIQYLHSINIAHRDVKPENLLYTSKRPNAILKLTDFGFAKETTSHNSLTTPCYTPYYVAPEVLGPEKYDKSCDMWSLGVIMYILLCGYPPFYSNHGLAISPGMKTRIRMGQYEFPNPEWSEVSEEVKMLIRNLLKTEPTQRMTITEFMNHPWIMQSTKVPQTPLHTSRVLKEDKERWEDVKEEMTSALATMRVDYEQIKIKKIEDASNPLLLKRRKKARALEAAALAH
Sequence of Mitogen-activated protein kinase 3 (Homo sapiens) (P27361 whole entry): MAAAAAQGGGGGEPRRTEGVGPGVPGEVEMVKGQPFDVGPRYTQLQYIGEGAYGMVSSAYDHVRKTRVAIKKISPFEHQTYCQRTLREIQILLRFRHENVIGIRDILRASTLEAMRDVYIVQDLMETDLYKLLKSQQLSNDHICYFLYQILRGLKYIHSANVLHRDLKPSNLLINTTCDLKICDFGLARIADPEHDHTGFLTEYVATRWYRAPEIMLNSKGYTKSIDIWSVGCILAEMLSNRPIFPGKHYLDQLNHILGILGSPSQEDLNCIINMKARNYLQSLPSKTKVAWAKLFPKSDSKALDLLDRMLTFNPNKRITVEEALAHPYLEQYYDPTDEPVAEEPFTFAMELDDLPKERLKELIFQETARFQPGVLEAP
Sequence of Mitogen-activated protein kinase 14 (Q16539 whole entry): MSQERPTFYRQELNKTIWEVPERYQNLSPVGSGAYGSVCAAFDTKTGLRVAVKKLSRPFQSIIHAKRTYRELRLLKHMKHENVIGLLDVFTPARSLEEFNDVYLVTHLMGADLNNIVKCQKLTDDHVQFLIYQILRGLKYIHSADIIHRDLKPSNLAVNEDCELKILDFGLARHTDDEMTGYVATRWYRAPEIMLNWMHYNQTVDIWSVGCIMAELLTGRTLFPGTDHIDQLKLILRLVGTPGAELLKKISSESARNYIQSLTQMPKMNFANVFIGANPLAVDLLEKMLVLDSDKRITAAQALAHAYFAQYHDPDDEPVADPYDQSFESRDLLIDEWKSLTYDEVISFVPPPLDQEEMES
Sequence of Tyrosine-protein kinase Fyn (P06241 2-537 limits assumed): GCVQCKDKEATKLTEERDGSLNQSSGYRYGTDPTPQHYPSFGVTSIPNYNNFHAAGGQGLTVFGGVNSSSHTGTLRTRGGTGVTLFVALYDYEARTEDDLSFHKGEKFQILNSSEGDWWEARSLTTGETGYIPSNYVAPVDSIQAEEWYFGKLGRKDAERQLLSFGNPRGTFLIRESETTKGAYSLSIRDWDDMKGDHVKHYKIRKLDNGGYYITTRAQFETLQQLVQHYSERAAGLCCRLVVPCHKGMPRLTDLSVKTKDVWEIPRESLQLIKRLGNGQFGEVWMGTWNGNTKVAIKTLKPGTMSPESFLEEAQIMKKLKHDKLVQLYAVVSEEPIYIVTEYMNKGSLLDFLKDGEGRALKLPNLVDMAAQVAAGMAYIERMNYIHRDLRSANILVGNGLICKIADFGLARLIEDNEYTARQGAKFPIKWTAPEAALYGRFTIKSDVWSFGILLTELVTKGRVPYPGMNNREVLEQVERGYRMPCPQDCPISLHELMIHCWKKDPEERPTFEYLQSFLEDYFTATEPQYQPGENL
Sequence of Insulin receptor (Homo sapiens) (P06213 28-758 limits assumed): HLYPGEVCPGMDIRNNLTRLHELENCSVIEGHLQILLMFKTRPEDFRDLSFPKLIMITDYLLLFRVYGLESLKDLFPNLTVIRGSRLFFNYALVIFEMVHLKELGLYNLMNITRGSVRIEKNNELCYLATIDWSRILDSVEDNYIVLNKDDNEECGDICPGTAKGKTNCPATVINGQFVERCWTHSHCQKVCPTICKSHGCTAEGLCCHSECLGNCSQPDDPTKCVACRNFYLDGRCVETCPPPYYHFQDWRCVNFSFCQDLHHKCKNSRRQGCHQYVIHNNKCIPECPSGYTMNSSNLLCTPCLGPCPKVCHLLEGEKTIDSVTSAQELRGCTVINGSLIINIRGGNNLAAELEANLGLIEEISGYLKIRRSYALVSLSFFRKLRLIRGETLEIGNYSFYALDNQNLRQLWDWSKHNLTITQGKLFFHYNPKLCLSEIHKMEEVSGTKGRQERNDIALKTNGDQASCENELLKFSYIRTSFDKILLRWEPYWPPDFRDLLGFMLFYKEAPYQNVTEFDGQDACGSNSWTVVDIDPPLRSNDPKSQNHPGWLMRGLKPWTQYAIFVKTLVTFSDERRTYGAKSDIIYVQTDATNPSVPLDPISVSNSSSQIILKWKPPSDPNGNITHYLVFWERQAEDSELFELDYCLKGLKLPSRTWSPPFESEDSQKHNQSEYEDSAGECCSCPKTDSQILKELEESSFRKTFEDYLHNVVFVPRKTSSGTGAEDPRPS
Sequence of Insulin receptor (Homo sapiens) (P06213 763-1382 limits assumed): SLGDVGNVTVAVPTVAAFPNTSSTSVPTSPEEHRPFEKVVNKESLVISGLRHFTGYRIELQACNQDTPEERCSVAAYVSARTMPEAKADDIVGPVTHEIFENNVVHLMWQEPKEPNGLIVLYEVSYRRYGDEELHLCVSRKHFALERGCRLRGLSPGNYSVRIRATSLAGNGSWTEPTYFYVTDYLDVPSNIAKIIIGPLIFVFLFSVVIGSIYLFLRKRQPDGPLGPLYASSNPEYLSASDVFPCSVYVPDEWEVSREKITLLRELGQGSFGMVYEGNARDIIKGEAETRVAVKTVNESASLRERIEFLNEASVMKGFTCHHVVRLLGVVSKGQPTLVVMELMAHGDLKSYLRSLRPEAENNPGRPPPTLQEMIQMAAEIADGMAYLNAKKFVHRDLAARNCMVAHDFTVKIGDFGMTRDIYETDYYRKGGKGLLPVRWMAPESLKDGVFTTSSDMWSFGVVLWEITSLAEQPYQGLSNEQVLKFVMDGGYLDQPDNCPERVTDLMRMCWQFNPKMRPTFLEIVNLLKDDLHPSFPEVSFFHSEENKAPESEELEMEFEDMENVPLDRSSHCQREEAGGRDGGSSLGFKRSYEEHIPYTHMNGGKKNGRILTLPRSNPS
Sequence of Glycogen synthase kinase-3 beta (Homo sapiens) (P49841 whole entry, looked up): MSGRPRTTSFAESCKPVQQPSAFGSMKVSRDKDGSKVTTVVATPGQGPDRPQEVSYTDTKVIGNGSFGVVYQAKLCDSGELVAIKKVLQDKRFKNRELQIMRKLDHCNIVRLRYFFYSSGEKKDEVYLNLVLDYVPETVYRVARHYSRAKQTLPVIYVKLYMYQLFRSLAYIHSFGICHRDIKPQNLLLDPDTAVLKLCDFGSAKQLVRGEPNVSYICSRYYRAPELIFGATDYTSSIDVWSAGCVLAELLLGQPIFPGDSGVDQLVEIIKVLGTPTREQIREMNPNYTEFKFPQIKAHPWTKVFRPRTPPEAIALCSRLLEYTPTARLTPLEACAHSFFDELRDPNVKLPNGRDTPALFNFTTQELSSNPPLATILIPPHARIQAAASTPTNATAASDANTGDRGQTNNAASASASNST
Sequence of Tyrosine-protein kinase Lck (P06239 2-509 limits assumed): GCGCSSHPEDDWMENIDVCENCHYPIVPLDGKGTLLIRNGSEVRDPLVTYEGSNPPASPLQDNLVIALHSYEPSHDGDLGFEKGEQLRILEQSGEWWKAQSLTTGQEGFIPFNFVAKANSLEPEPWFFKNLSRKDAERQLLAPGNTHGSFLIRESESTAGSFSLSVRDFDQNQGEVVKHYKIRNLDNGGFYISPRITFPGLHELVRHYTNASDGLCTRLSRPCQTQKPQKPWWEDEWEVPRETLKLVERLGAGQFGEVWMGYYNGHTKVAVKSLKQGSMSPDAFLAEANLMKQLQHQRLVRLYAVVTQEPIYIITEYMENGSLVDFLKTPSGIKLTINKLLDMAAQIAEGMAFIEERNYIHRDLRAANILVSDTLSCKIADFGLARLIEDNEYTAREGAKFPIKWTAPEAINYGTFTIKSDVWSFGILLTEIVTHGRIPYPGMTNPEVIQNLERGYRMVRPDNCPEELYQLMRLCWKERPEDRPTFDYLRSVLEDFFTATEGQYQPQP
Sequence of RAC-beta serine/threonine-protein kinase (Homo sapiens) (P31751 whole entry): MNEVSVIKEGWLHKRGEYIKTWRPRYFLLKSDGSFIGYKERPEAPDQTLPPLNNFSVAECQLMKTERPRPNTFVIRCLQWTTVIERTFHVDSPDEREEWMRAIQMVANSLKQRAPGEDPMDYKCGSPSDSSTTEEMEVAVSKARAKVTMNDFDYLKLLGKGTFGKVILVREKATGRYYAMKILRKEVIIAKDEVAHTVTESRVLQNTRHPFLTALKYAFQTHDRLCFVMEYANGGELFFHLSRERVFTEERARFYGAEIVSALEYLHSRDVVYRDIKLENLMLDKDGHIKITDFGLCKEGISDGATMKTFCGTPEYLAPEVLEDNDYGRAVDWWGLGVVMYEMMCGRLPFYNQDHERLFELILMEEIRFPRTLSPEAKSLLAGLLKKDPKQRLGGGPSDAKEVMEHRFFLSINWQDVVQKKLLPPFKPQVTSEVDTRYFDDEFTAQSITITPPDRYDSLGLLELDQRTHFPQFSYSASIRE
Sequence of Mitogen-activated protein kinase 1 (Homo sapiens) (P28482 whole entry): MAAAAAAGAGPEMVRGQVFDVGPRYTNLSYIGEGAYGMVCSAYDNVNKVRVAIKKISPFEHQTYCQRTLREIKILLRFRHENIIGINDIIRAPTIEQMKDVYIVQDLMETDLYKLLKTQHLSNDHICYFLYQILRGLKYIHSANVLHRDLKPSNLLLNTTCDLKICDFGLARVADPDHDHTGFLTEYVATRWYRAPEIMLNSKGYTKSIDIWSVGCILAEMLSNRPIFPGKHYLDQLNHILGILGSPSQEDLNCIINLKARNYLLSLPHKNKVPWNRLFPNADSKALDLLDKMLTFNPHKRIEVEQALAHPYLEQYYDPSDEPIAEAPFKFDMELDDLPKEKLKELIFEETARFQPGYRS

Turning to `Nc1c2cnc(-c3ccccc3)cc2nn1-c1ccccc1`, the inhibition was found to be 19% in assay [1]; 1% in assay [2]; 4% in assay [3]; 3% in [4]; 3% in assay [5]; 4% in assay [6]. For the same compound, the inhibition was 7% in assay [7]; -3% in [8]; 13% in assay [9]; 2% in assay [10]; 55% in assay [11]; 1% in assay [12]. The inhibition in [13] was 6%; in assay [14], 13%; in assay [15], -2%; in assay [16], 5%; in assay [17], 3%; in assay [18] it was 29%. For the same compound, the figures for the inhibition in assay [19] and in [20] were 9% and -1%, respectively.

Regarding `Cc1cc2[nH]ncc2c(=O)[nH]1`, the inhibition in assay [1] stood at 4%; in assay [2] it was 0%; in assay [3] it was 13%; in [4], 2%; in assay [5], 1%; in assay [6], 8%. Also, the inhibition in assay [7] was 12%; in [8] it was -3%; in [9], 11%; in assay [10] it was 1%; in assay [11] it was -5%; in assay [12], 11%. In addition, the inhibition in assay [13] turned out to be 2%; in assay [14], 4%; in assay [15] it was 2%; in [16], 4%; in [17], 13%; in [18] it was 5%. Moreover, the inhibition in [19] came out at 5%; in [20] it was 2%.

As for `Cc1cc2c(c(N)nn2C)c(N2CCCCC2)n1`, the inhibition in assay [1] was 19%; in assay [2], 1%; in [3], 8%; in assay [4] it was -2%; in assay [5], 0%; in assay [6], 6%. Moreover, the inhibition worked out at 4% in assay [7]; 23% in assay [8]; 6% in assay [9]; 17% in [10]; 4% in assay [11]; 7% in assay [12]. For the same compound, the inhibition stood at 8% in assay [14]; 7% in assay [15]; 13% in assay [16]; 41% in assay [17]; 11% in assay [18]; 4% in assay [19]. For the same compound, the inhibition was found to be 16% in [21] and 6% in [20].

With `O=S(=O)(NCCNC/C=C/c1ccc(Br)cc1)c1cccc2cnccc12`, the inhibition in [1] is 8%; in assay [3] it was 10%; in [4], 3%; in assay [6] it was 100%; in [10] it was 37%; in [11] it was 5%. Besides, the figures for the inhibition in [12], in [17] and in assay [19] were 41%, 71% and 18%, respectively.

Consider `Cc1cc2[nH]nc(N)c2cn1`, for which the inhibition in assay [1] was 11%; in assay [2] it was 4%; in assay [3] it was 9%; in [4], 5%; in [5], -3%; in [6], 19%. Further, the inhibition in assay [7] was 7%; in assay [8] it was 11%; in assay [9] it was 6%; in assay [10], 13%; in [11] it was 2%; in [12] it was 7%. The inhibition in [14] was found to be 3%; in assay [15], 13%; in assay [16], 8%; in assay [17], 31%; in assay [18], 8%; in [19], 6%. The inhibition in [21] was 25%; in assay [20], -1%.
